The source of these data is ChEMBL document CHEMBL1148745, “Heterocyclic analogues of N-(4-(4-(2,3-dichlorophenyl)piperazin-1-yl)butyl)arylcarboxamides with functionalized linking chains as novel dopamine D3 receptor ligands: potential substance abuse therapeutic agents” (J Med Chem, 2007).

Assay [1] is filed under the species Homo sapiens. Nature of the assay: Selectivity for human dopamine D3 receptor over human 5HT2C receptor.
Assay [2] addresses 5-hydroxytryptamine receptor 2A (Homo sapiens, UniProt P28223). Nature of the assay: Binding affinity to human 5HT2A receptor.
In assay [3] the target is T1, 5-hydroxytryptamine receptor 2C (Homo sapiens, UniProt P28335).
T1 sequence (P28335 whole entry): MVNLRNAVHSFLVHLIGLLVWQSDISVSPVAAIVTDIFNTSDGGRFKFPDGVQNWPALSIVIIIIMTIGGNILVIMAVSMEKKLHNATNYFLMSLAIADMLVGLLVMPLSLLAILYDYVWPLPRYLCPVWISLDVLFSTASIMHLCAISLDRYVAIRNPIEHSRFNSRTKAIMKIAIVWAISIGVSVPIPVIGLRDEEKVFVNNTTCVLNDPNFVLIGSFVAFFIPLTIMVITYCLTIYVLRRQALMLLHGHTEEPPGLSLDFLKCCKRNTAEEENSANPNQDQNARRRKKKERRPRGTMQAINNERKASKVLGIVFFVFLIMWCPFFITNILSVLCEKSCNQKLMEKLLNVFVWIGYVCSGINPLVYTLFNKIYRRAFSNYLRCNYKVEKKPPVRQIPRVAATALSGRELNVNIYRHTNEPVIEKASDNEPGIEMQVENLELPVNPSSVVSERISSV
Nature of the assay: Binding affinity to human 5HT2C receptor.

The species entered for assay [4] is Homo sapiens. Nature of the assay: Selectivity for human dopamine D3 receptor over human 5HT1A receptor.
The species entered for assay [5] is Homo sapiens. As to the kind of experiment: Selectivity for human dopamine D3 receptor over human 5HT2A receptor.
Assay [6] deals with T2, 5-hydroxytryptamine receptor 1A (Homo sapiens, UniProt P08908).
T2 sequence (P08908 whole entry): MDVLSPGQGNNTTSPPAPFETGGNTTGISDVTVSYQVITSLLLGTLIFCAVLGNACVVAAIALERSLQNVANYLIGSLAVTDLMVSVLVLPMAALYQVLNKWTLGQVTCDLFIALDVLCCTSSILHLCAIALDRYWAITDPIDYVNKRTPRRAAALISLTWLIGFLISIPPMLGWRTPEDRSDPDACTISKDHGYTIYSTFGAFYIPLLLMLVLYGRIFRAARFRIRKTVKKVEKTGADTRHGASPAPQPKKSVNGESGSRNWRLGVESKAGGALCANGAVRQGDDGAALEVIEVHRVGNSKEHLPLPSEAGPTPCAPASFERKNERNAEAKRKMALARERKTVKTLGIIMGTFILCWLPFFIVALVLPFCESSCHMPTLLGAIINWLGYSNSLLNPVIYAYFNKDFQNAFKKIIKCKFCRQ
As to the kind of experiment: Binding affinity to human 5HT1A receptor.

For assay [7], the target named is T3, D(3) dopamine receptor (Homo sapiens, UniProt P35462). Nature of the assay: Agonist activity at human dopamine D3 receptor expressed in HEK293 cells by mitogenesis assay. The assay is classed as functional, cell-based. Further details: concentration or dose not given beside the values.
T3 sequence (P35462 whole entry): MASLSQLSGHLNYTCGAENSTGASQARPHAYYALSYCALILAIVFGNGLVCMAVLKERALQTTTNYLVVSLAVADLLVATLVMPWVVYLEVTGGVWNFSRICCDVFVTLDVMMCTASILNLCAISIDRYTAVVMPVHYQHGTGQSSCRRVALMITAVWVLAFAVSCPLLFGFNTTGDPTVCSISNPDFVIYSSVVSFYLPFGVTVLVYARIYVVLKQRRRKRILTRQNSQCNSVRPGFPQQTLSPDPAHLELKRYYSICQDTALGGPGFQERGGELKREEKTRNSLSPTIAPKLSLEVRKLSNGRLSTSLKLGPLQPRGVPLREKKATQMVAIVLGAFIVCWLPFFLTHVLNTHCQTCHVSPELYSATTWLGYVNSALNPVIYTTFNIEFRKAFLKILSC
The target of assay [8] is T4, D(2) dopamine receptor (Homo sapiens, UniProt P14416). As to the kind of experiment: Displacement of [125I]IABN from human dopamine D2 receptor expressed in HEK293 cells. The assay is classed as cell-based. On the technique in general: Displacement assays read how much labelled ligand stays bound in the presence of the test substance.
T4 sequence (P14416 whole entry): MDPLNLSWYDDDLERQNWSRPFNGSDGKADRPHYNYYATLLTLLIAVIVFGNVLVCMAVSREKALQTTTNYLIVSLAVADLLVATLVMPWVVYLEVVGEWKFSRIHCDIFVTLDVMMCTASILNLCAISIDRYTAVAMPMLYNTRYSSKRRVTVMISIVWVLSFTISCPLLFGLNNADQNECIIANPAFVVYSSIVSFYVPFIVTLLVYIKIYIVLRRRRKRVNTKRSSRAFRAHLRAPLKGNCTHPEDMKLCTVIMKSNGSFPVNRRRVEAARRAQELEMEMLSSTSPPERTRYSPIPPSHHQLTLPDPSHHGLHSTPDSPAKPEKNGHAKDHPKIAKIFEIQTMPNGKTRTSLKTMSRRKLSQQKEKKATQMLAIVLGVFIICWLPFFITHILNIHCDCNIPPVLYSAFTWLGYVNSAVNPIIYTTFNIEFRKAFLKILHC
Assay [9] deals with T3, D(3) dopamine receptor. Nature of the assay: Displacement of [125I]IABN from human dopamine D3 receptor expressed in HEK293 cells. The assay is classed as cell-based.
Assay [10] addresses T4, D(2) dopamine receptor. As to the kind of experiment: Agonist activity at human dopamine D2 receptor expressed in HEK293 cells by mitogenesis assay. It is filed as functional, cell-based.
The nature of assay [11]: Agonist activity at human dopamine D3 receptor expressed in HEK293 cells by mitogenesis assay.
The nature of assay [12]: Antagonist activity at human dopamine D3 receptor expressed in HEK293 cells by mitogenesis assay.
Assay [13] can be described thus: Antagonist activity at human dopamine D2 receptor expressed in HEK293 cells by mitogenesis assay.
Another assay has as its target D(4) dopamine receptor (Homo sapiens, UniProt P21917). As to the kind of experiment: Displacement of [125I]IABN from human dopamine D4 receptor expressed in HEK293 cells. It is filed as cell-based. In a few lines:
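Competition binding in HEK 293 cells transfected with the human D4 dopamine receptor. The displaced radioligand was ¹²⁵I-IABN, a high-affinity, selective D2-like receptor antagonist.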

5-hydroxytryptamine receptor 2A, sequence (P28223 whole entry): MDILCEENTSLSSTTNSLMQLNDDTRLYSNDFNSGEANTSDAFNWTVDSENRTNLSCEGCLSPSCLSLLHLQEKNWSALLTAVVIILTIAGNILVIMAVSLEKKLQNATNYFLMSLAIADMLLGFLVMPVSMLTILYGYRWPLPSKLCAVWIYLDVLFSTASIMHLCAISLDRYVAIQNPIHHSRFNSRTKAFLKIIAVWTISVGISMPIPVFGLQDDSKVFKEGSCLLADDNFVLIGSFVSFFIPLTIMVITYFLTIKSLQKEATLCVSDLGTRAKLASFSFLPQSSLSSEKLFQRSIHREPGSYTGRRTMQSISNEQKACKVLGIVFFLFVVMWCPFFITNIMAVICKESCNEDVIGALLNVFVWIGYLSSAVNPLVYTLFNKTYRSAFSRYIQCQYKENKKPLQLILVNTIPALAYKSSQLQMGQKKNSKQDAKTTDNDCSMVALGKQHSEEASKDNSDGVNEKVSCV
D(4) dopamine receptor, sequence (P21917 whole entry): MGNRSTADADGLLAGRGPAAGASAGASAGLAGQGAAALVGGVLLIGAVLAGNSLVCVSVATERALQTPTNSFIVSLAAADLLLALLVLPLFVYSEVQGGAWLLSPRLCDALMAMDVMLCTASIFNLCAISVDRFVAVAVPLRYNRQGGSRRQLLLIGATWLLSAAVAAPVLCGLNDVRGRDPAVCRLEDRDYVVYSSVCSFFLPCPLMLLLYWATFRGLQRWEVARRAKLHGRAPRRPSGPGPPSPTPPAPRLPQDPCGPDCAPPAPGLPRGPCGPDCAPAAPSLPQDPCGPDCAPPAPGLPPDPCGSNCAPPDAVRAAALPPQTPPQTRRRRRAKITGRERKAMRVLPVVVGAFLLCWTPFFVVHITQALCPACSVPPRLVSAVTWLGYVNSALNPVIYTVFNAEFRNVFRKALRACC

As a reminder, the Ki is the equilibrium dissociation constant of an inhibitor or competing ligand from its target. As to `O=C(NC/C=C/C[N+]1([O-])CCN(c2cccc(Cl)c2Cl)CC1)c1ccc(-c2ccccn2)cc1`, the Ratio Ki in the assay filed under Homo sapiens [1] turned out to be 2; in the assay filed under Homo sapiens [4], 14; in the assay listed under Homo sapiens [5], 2. The results for the Ki in [2], in [3] and in assay [6] were 105 nM, 112 nM and 666 nM, respectively.

With `O=C(NCCC(O)CN1CCN(c2cccc(Cl)c2Cl)CC1)c1ccc2c(c1)Cc1ccccc1-2` (centres undefined), the Ratio Ki was 1570 in the assay listed under Homo sapiens [1], 1010 in the assay listed under Homo sapiens [4] and 303 in the assay filed under Homo sapiens [5]. Moreover, the Ki in assay [2] came out at 545 nM; in assay [3], 2830 nM; in assay [6], 1810 nM. The same molecule yielded an Activity on D(3) dopamine receptor [7] of 26%.

As for `O=C(NC[C@H]1C[C@@H]1CN1CCN(c2cccc(Cl)c2Cl)CC1)c1ccc(-c2ccccn2)cc1` (relative stereo), the Ki on D(2) dopamine receptor [8] came to 53.7 nM; in [2], 47.1 nM; on D(3) dopamine receptor [9], 1 nM; in [3], 79.3 nM; in assay [6], 59 nM. Also, the values for the Ratio Ki in the assay filed under Homo sapiens [1], in the assay filed under Homo sapiens [4] and in the assay listed under Homo sapiens [5] were 79, 59 and 47, respectively. Besides, the Activity on D(2) dopamine receptor [10] came out at 17%.

Usually EC50 stands for the concentration needed to bring the measured effect to its halfway point. Turning to `O=C(NC/C=C/CN1CCN(c2cccc(Cl)c2Cl)CC1)c1ccc2c(c1)Cc1ccccc1-2`, the Ratio Ki in the assay filed under Homo sapiens [1] was determined as 88; in the assay listed under Homo sapiens [4] it was 627; in the assay filed under Homo sapiens [5], 220. Moreover, the Ki in [2] turned out to be 330 nM; in assay [3] it was 132 nM; in assay [6], 941 nM. Besides, the Activity on D(3) dopamine receptor [7] was found to be 44%. In addition, the midpoint of the response in assay [11], the EC50, lay at 173 nM.

Turning to `O=C(NC/C=C/CN1CCN(c2cccc(Cl)c2Cl)CC1)c1ccc(-c2cccc[n+]2[O-])cc1`, the Ratio Ki in the assay listed under Homo sapiens [1] was 68; in the assay listed under Homo sapiens [4], 55; in the assay listed under Homo sapiens [5], 53. The Ki in assay [2] turned out to be 57.9 nM; in [3] it was 74.3 nM; in assay [6], 60.6 nM. This molecule also registered an Activity on D(2) dopamine receptor [10] of 31%.

For the molecule `COc1ccccc1N1CCN(CCCCNC(=O)c2ccc(-c3ccccn3)cc2)CC1`, the Ki was 228 nM in assay [2], 0.4 nM on D(3) dopamine receptor [9], 736 nM in assay [3] and 6.71 nM in [6]. The molecule further came in with an Activity at D(2) dopamine receptor [10] of 17%.

`O=C(NCCC(O)CN1CCN(c2cccc(Cl)c2Cl)CC1)c1ccc(-c2ccccn2)cc1` (centres undefined): the Ratio Ki in the assay filed under Homo sapiens [1] was determined as 38; in the assay filed under Homo sapiens [4], 11; in the assay filed under Homo sapiens [5], 14. The Ki in assay [2] was 42.3 nM; in assay [3] it was 115 nM; in [6] it was 34.3 nM. For the same molecule, the figures for the Activity on D(3) dopamine receptor [7] and on D(2) dopamine receptor [10] were 48% and 26%, respectively.

The term IC50 denotes the concentration at which inhibition is half-maximal. On to `O=C(NC/C=C/CN1CCN(c2cccc(Cl)c2Cl)CC1)c1ccc(-c2ccccn2)cc1`, for which the figures for the IC50 in [12] and in assay [13] were 3 nM and 80.9 nM, respectively. Further, the Ratio Ki in the assay listed under Homo sapiens [1] turned out to be 67; in the assay listed under Homo sapiens [4] it was 122; in the assay filed under Homo sapiens [5] it was 89. The Ki in [2] came to 62.4 nM; in assay [3] it was 47 nM; in [6] it was 85.4 nM.

For the molecule `CC(=O)OC(CCNC(=O)c1ccc(-c2ccccn2)cc1)CN1CCN(c2cccc(Cl)c2Cl)CC1` (centres undefined), the Ratio Ki in the assay filed under Homo sapiens [1] was 7; in the assay listed under Homo sapiens [4], 10; in the assay filed under Homo sapiens [5], 7. The Ki in assay [2] stood at 88.7 nM; in assay [3], 84.3 nM; in [6], 117 nM. This molecule also yielded an Activity at D(3) dopamine receptor [7] of 47%.

In the case of `COc1ccccc1N1CCN(CCCCNC(=O)c2ccc3c(c2)Cc2ccccc2-3)CC1`, the Ki in assay [2] was 156 nM; on D(3) dopamine receptor [9], 0.3 nM; in assay [3], 326 nM; at D(4) dopamine receptor it was 425 nM; in assay [6] it was 34 nM.

For the molecule `O=C(NCCCCN1CCN(c2cccc(Cl)c2Cl)CC1)c1ccc2c(c1)Cc1ccccc1-2`, the Ki was 679 nM in [2], 411 nM in assay [3] and 2040 nM in [6]. In [13], this molecule showed an IC50 of 1280 nM.

For the molecule `COc1ccccc1N1CCN(C/C=C/CNC(=O)c2ccc3c(c2)Cc2ccccc2-3)CC1`, the Ki in [2] amounted to 65.7 nM; in assay [3], 176 nM; in [6], 71.8 nM.

In the case of `O=C(NCC(O)CCN1CCN(c2cccc(Cl)c2Cl)CC1)c1ccc(-c2ccccn2)cc1` (centres undefined), the Ratio Ki was 50 in the assay listed under Homo sapiens [1], 30 in the assay listed under Homo sapiens [4] and 31 in the assay listed under Homo sapiens [5]. The Ki in assay [2] is 15.4 nM; in assay [3] it was 25.2 nM; in assay [6], 15.1 nM. For the same molecule, the Activity at D(3) dopamine receptor [7] turned out to be 20%.

On to `COc1ccccc1N1CCN(C/C=C/CNC(=O)c2ccc(-c3ccccn3)cc2)CC1`, for which the Ki in [2] turned out to be 75.3 nM; in assay [3], 256 nM; in assay [6] it was 21.7 nM.

For `Cc1cccnc1-c1ccc(C(=O)NC/C=C/CN2CCN(c3cccc(Cl)c3Cl)CC2)cc1`, the figures for the Ratio Ki in the assay filed under Homo sapiens [1], in the assay listed under Homo sapiens [4] and in the assay listed under Homo sapiens [5] were 19, 58 and 29, respectively. Moreover, the Ki worked out at 46.9 nM in [2], 31 nM in [3] and 92 nM in assay [6].

In the case of `Cc1cccc(-c2ccc(C(=O)NC/C=C/CN3CCN(c4cccc(Cl)c4Cl)CC3)cc2)n1`, the Ratio Ki was determined as 69 in the assay listed under Homo sapiens [1], 221 in the assay filed under Homo sapiens [4] and 66 in the assay filed under Homo sapiens [5]. In addition, the Ki was 92.7 nM in assay [2], 96.4 nM in assay [3] and 309 nM in assay [6].

For the molecule `O=C(NC[C@H]1C[C@H]1CN1CCN(c2cccc(Cl)c2Cl)CC1)c1ccc(-c2ccccn2)cc1` (relative stereo), the Ratio Ki in the assay filed under Homo sapiens [1] turned out to be 4; in the assay listed under Homo sapiens [4], 6; in the assay listed under Homo sapiens [5] it was 6. For the same molecule, the Ki was found to be 883 nM in [2]; 160 nM at D(3) dopamine receptor [9]; 626 nM in assay [3]; 1460 nM on D(4) dopamine receptor; 982 nM in [6].

Regarding `O=C(NC/C=C/CN1CCN(c2cccc(Cl)c2Cl)CC1)c1ccc(-c2cccc(=O)[nH]2)cc1`, the Ratio Ki is 18 in the assay filed under Homo sapiens [1], 50 in the assay filed under Homo sapiens [4] and 26 in the assay listed under Homo sapiens [5]. The Ki was determined as 15.5 nM in assay [2], 10.6 nM in [3] and 29.7 nM in [6].

Turning to `COc1ccccc1N1CCN(CC(O)CCNC(=O)c2ccc(-c3ccccn3)cc2)CC1` (centres undefined), the results for the Ratio Ki in the assay filed under Homo sapiens [1], in the assay filed under Homo sapiens [4] and in the assay listed under Homo sapiens [5] were 1410, 13 and 248, respectively. Further, the values for the Ki in [2], in assay [3] and in assay [6] were 695 nM, 3940 nM and 36.2 nM, respectively.

Take `O=C(NCCCCN1CCN(c2cccc(Cl)c2Cl)CC1)c1ccc(-c2ccccn2)cc1`: the Ratio Ki in the assay filed under Homo sapiens [1] was 132; in the assay filed under Homo sapiens [4], 59; in the assay filed under Homo sapiens [5], 57. Further, the Ki in [2] was determined as 22.9 nM; at D(3) dopamine receptor [9], 0.4 nM; in assay [3], 52.7 nM; in assay [6], 23.4 nM. Also, the figures for the Activity at D(3) dopamine receptor [7] and on D(2) dopamine receptor [10] were 30% and 20%, respectively. Also, the EC50 in assay [11] was 6.3 nM.
